Measurements from PMC7114156 (Antiviral Research, 2009).
Marks after values point to notes of the source that are not given here.

System: W12 cells
Experiment: mRNA measurement by RT-qPCR in W12 cells
Type: cell-based, human
Summary of the method: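 RNA was taken 0, 24 and 48 h after adding test compound; W12 cells were grown in 75 cm² flasks and washed in chilled PBS. 546 Pathway Set genes were run in quadruplicate by RT-qPCR: 10 μl reactions, primers 900 nM, probes 100 nM final. Ct was normalised to GAPDH, with dCt = Ct(control) − Ct(treated) and a two-sided t-test. Fold change was F = 2^dCt where p ≤ 0.05.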

[1] = W12 cells, 10 nM, 24 h, not significantly different from 1
[2] = W12 cells, 100 nM, 24 h, not significantly different from 1
[3] = W12 cells, 100 nM, 48 h, not significantly different from 1

O=C(N[C@@H]1CCCc2c1[nH]c1ccc(Cl)cc21)c1ccccn1 [GSK983, N-[(1R)-6-Chloro-2,3,4,9-tetrahydro-1H-carbazol-1-yl]-2-pyridinecarboxamide]
Expression of IFI6, IFI44 and IRF9 (W12 cells): strongly induced
Fold increase due to GSK983, CPT1B mRNA (W12 cells, 10 nM, 24 h): 2.2 fold
Fold increase due to GSK983, IFI16 mRNA (W12 cells, 10 nM, 24 h): 5.2 fold
Fold increase due to GSK983, IFI44 mRNA (W12 cells, 10 nM, 24 h): 2.9 fold
Fold increase due to GSK983, IFIT1 mRNA (W12 cells, 10 nM, 24 h): 2.6 fold
Fold increase due to GSK983, ISG15 mRNA (W12 cells, 10 nM, 24 h): 2.5 fold
Fold increase due to GSK983, OAS2 mRNA (W12 cells, 10 nM, 24 h): 2.1 fold
Fold increase due to GSK983, OASL mRNA (W12 cells, 10 nM, 24 h): 1.8 fold
Fold increase due to GSK983, TNFSF10 mRNA (W12 cells, 10 nM, 24 h): 3.7 fold
Fold increase due to GSK983, CCL5 mRNA [1]: 7.9 ^b fold
Fold increase due to GSK983, COL10A1 mRNA [1]: 0.8 ^b fold
Fold increase due to GSK983, CSF2 mRNA [1]: 1.5 ^b fold
Fold increase due to GSK983, DCN mRNA [1]: 1.5 ^b fold
Fold increase due to GSK983, DMPK mRNA [1]: 0.9 ^b fold
Fold increase due to GSK983, ERN2 mRNA [1]: 0.7 ^b fold
Fold increase due to GSK983, FMOD mRNA [1]: 1.0 ^b fold
Fold increase due to GSK983, IFI6 mRNA [1]: 1.1 ^b fold
Fold increase due to GSK983, IL6 mRNA [1]: 2.5 ^b fold
Fold increase due to GSK983, IL8 mRNA [1]: 1.8 ^b fold
Fold increase due to GSK983, IRF9 mRNA [1]: 1.0 ^b fold
Fold increase due to GSK983, LIFR mRNA [1]: 2.1 ^b fold
Fold increase due to GSK983, LRP1 mRNA [1]: 1.2 ^b fold
Fold increase due to GSK983, NR1H3 mRNA [1]: 0.6 ^b fold
Fold increase due to GSK983, OAS1 mRNA [1]: 1.1 ^b fold
Fold increase due to GSK983, SNAP25 mRNA [1]: 1.2 ^b fold
Fold increase due to GSK983, TLR5 mRNA [1]: 1.9 ^b fold
Fold increase due to GSK983, CCL5 mRNA (W12 cells, 10 nM, 48 h): 41.5 fold
Fold increase due to GSK983, CEL mRNA (W12 cells, 10 nM, 48 h): 14.1 fold
Fold increase due to GSK983, COL10A1 mRNA (W12 cells, 10 nM, 48 h): 2.0 fold
Fold increase due to GSK983, CPT1B mRNA (W12 cells, 10 nM, 48 h): 2.2 fold
Fold increase due to GSK983, CSF2 mRNA (W12 cells, 10 nM, 48 h): 1.7 fold
Fold increase due to GSK983, DCN mRNA (W12 cells, 10 nM, 48 h): 2.1 fold
Fold increase due to GSK983, DMPK mRNA (W12 cells, 10 nM, 48 h): 2.1 fold
Fold increase due to GSK983, ERN2 mRNA (W12 cells, 10 nM, 48 h): 2.6 fold
Fold increase due to GSK983, FMOD mRNA (W12 cells, 10 nM, 48 h): 1.5 fold
Fold increase due to GSK983, IFI6 mRNA (W12 cells, 10 nM, 48 h): 2.2 fold
Fold increase due to GSK983, IFI16 mRNA (W12 cells, 10 nM, 48 h): 1.6 fold
Fold increase due to GSK983, IFI44 mRNA (W12 cells, 10 nM, 48 h): 2.7 fold
Fold increase due to GSK983, IFIT1 mRNA (W12 cells, 10 nM, 48 h): 2.0 fold
Fold increase due to GSK983, IL6 mRNA (W12 cells, 10 nM, 48 h): 1.8 fold
Fold increase due to GSK983, IL8 mRNA (W12 cells, 10 nM, 48 h): 1.4 fold
Fold increase due to GSK983, IRF3 mRNA (W12 cells, 10 nM, 48 h): 1.3 fold
Fold increase due to GSK983, ISG15 mRNA (W12 cells, 10 nM, 48 h): 3.0 fold
Fold increase due to GSK983, LIFR mRNA (W12 cells, 10 nM, 48 h): 1.5 fold
Fold increase due to GSK983, LRP1 mRNA (W12 cells, 10 nM, 48 h): 3.5 fold
Fold increase due to GSK983, NR1H3 mRNA (W12 cells, 10 nM, 48 h): 1.8 fold
Fold increase due to GSK983, OAS1 mRNA (W12 cells, 10 nM, 48 h): 1.7 fold
Fold increase due to GSK983, OAS2 mRNA (W12 cells, 10 nM, 48 h): 1.8 fold
Fold increase due to GSK983, OASL mRNA (W12 cells, 10 nM, 48 h): 2.2 fold
Fold increase due to GSK983, SNAP25 mRNA (W12 cells, 10 nM, 48 h): 3.7 fold
Fold increase due to GSK983, TLR5 mRNA (W12 cells, 10 nM, 48 h): 1.7 fold
Fold increase due to GSK983, TNFSF10 mRNA (W12 cells, 10 nM, 48 h): 1.8 fold
Fold increase due to GSK983, CCL5 mRNA (W12 cells, 100 nM, 24 h): 3.1 fold
Fold increase due to GSK983, CEL mRNA (W12 cells, 100 nM, 24 h): 3.0 fold
Fold increase due to GSK983, COL10A1 mRNA (W12 cells, 100 nM, 24 h): 3.6 fold
Fold increase due to GSK983, CPT1B mRNA (W12 cells, 100 nM, 24 h): 3.2 fold
Fold increase due to GSK983, CSF2 mRNA (W12 cells, 100 nM, 24 h): 3.7 fold
Fold increase due to GSK983, DCN mRNA (W12 cells, 100 nM, 24 h): 2.3 fold
Fold increase due to GSK983, DMPK mRNA (W12 cells, 100 nM, 24 h): 2.9 fold
Fold increase due to GSK983, FMOD mRNA (W12 cells, 100 nM, 24 h): 1.7 fold
Fold increase due to GSK983, IFI6 mRNA (W12 cells, 100 nM, 24 h): 2.3 fold
Fold increase due to GSK983, IFI16 mRNA (W12 cells, 100 nM, 24 h): 1.3 fold
Fold increase due to GSK983, IFI44 mRNA (W12 cells, 100 nM, 24 h): 2.9 fold
Fold increase due to GSK983, IFIT1 mRNA (W12 cells, 100 nM, 24 h): 5.5 fold
Fold increase due to GSK983, IL6 mRNA (W12 cells, 100 nM, 24 h): 3.8 fold
Fold increase due to GSK983, IL8 mRNA (W12 cells, 100 nM, 24 h): 2.1 fold
Fold increase due to GSK983, IRF3 mRNA (W12 cells, 100 nM, 24 h): 1.5 fold
Fold increase due to GSK983, IRF9 mRNA (W12 cells, 100 nM, 24 h): 1.6 fold
Fold increase due to GSK983, ISG15 mRNA (W12 cells, 100 nM, 24 h): 4.3 fold
Fold increase due to GSK983, LRP1 mRNA (W12 cells, 100 nM, 24 h): 3.7 fold
Fold increase due to GSK983, NR1H3 mRNA (W12 cells, 100 nM, 24 h): 6.8 fold
Fold increase due to GSK983, OAS1 mRNA (W12 cells, 100 nM, 24 h): 2.2 fold
Fold increase due to GSK983, OAS2 mRNA (W12 cells, 100 nM, 24 h): 1.9 fold
Fold increase due to GSK983, OASL mRNA (W12 cells, 100 nM, 24 h): 6.7 fold
Fold increase due to GSK983, TLR5 mRNA (W12 cells, 100 nM, 24 h): 2.4 fold
Fold increase due to GSK983, TNFSF10 mRNA (W12 cells, 100 nM, 24 h): 4.3 fold
Fold increase due to GSK983, ERN2 mRNA [2]: 1.7 ^b fold
Fold increase due to GSK983, LIFR mRNA [2]: 1.3 ^b fold
Fold increase due to GSK983, SNAP25 mRNA [2]: 1.7 ^b fold
Fold increase due to GSK983, CCL5 mRNA (W12 cells, 100 nM, 48 h): 47.4 fold
Fold increase due to GSK983, CEL mRNA (W12 cells, 100 nM, 48 h): 10.6 fold
Fold increase due to GSK983, COL10A1 mRNA (W12 cells, 100 nM, 48 h): 2.4 fold
Fold increase due to GSK983, CPT1B mRNA (W12 cells, 100 nM, 48 h): 6.4 fold
Fold increase due to GSK983, CSF2 mRNA (W12 cells, 100 nM, 48 h): 4.9 fold
Fold increase due to GSK983, DCN mRNA (W12 cells, 100 nM, 48 h): 15.4 fold
Fold increase due to GSK983, DMPK mRNA (W12 cells, 100 nM, 48 h): 4.1 fold
Fold increase due to GSK983, ERN2 mRNA (W12 cells, 100 nM, 48 h): 2.8 fold
Fold increase due to GSK983, FMOD mRNA (W12 cells, 100 nM, 48 h): 2.5 fold
Fold increase due to GSK983, IFI6 mRNA (W12 cells, 100 nM, 48 h): 7.3 fold
Fold increase due to GSK983, IFIT1 mRNA (W12 cells, 100 nM, 48 h): 5.5 fold
Fold increase due to GSK983, IL6 mRNA (W12 cells, 100 nM, 48 h): 10.2 fold
Fold increase due to GSK983, IL8 mRNA (W12 cells, 100 nM, 48 h): 2.3 fold
Fold increase due to GSK983, ISG15 mRNA (W12 cells, 100 nM, 48 h): 9.3 fold
Fold increase due to GSK983, LIFR mRNA (W12 cells, 100 nM, 48 h): 2.2 fold
Fold increase due to GSK983, LRP1 mRNA (W12 cells, 100 nM, 48 h): 3.5 fold
Fold increase due to GSK983, NR1H3 mRNA (W12 cells, 100 nM, 48 h): 2.7 fold
Fold increase due to GSK983, OAS1 mRNA (W12 cells, 100 nM, 48 h): 5.0 fold
Fold increase due to GSK983, OAS2 mRNA (W12 cells, 100 nM, 48 h): 2.9 fold
Fold increase due to GSK983, OASL mRNA (W12 cells, 100 nM, 48 h): 10.9 fold
Fold increase due to GSK983, SNAP25 mRNA (W12 cells, 100 nM, 48 h): 4.7 fold
Fold increase due to GSK983, TLR5 mRNA (W12 cells, 100 nM, 48 h): 3.1 fold
Fold increase due to GSK983, TNFSF10 mRNA (W12 cells, 100 nM, 48 h): 8.4 fold
Fold increase due to GSK983, IFI16 mRNA [3]: 1.2 ^b fold
Fold increase due to GSK983, IRF3 mRNA [3]: 1.2 ^b fold
Number of genes of the Pathway Set with significant increases in expression (W12 cells, at both 10 and 100 nM, 546 genes): 22 genes
Expression of the three interferons (alpha, beta, and gamma), PKR and Mx1 (data not shown): not induced
